Screening data: PubChem BioAssay, several laboratories
An excerpt weighted towards active compounds, which were near 6.4% of everything screened.
CHOP inh: inhibitors of CHOP promoter induction, primary screen, cell-based, unfolded protein response, luciferase reporter; CHO-K1 CHOP-promoter luciferase, tunicamycin-induced, 15-18 h; actives 3.8% (n = 220,000); inhibition, % at 10 µM;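 active means compounds that reduced the stress-induced luciferase reporter signal by more than about 70% of percent inhibition, limit read from the data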;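 further: 0% = tunicamycin plus vehicle and 100% = wells without tunicamycin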
EBV gp42 inh: Epstein-Barr virus gp42 inhibitors, primary screen, biochemical, uHTS, fluorescence polarization; AID 1085, 2008; Glycoprotein 42 (Epstein-Barr virus (strain AG876)), Q1HVG2; Fluorescence polarization binding assay, mP read-out; actives 0.42% (n = 220,000); inhibition, % (tested at 21.74 µM); in the data active means inhibition above about 50%
Target sequence (Q1HVG2 whole entry, looked up): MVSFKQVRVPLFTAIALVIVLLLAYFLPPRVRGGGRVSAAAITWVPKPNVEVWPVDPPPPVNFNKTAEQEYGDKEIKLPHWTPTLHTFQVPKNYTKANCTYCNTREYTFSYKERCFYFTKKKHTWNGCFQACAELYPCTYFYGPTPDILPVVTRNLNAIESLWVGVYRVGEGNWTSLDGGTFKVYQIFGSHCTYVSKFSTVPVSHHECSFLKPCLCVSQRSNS
WT yeast gro inh: growth inhibition of WT strain, primary screen, mitochondrial fusion inhibitor project, WT and mutant strains, chemical genetic; mitochondrial fusion phenotypic screen; inhibition, % at 10 µM; actives 2.1% (n = 190,000); AID 1362, 2008; in the data active means inhibition above about 58%; tested in S. cerevisiae
GRIN3A LBD mod: binders of NR3A ligand-binding domain, primary screen, biophysical, differential scanning fluorimetry, uHTS; Glutamate receptor ionotropic, NMDA 3A (GRIN3A) ligand-binding domain; NR3A LBD differential scanning fluorimetry, Tm shift; 0% = protein alone, 100% = glycine-bound protein; Tm shift relative to glycine control, % at 25 µM; actives 2.5% (n = 340,000); AID 1259313, 2017;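 active means melting temperature shift of at least 10% of the positive control shift, at one fixed dose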
TbMetRS inhib: T. brucei MetRS inhibitors, primary screen, biochemical, luminescence; methionyl-tRNA synthetase (Trypanosoma brucei brucei); purified T. brucei MetRS, ATP depletion, Kinase-Glo luminescence; inhibition, % at 11.9 µM; actives 0.4% (n = 360,000);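 active means inhibition above a per-plate cutoff of the control wells' mean inhibition plus 3 SD, cut at about 5.5% in these data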;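 further: 0% = DMSO wells median and 100% = median of wells with control inhibitor compound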
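Dosing: 11.9 µM single point; system: parasite MetRS enzyme; technique: luminescence of leftover ATP; times: 15 min enzyme-compound preincubation, 2 h reaction, 10 min detection, 25 °C; replicates: each compound tested once; read-out basis: percent inhibition relative to median high and low control wells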
MPTP block: mitochondrial permeability transition pore inhibitors, primary screen, biochemical, isolated mouse mitochondria, absorbance; Ca2+ swelling absorbance, 30 min; inhibition, % at 10 µM; actives 1.4% (n = 360,000);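 active means inhibition of 50% or more, scaled per plate between neutral and stimulator controls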;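 further: 0% = DMSO wells given calcium and 100% = 1 mM EGTA wells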
MPTP counter: fluorescence retest of MPTP screen hits in isolated mitochondria, single concentration; inhibition, % at 10 µM; membrane potential, Rhodamine 123 fluorescence; actives 78% (n = 5,000); shares compounds with MPTP block; in the data active means inhibition above about 22%;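 further: 0% = DMSO vehicle and 100% = positive control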
MPTP abs DR: mitochondrial permeability transition pore inhibitors, dose response, biochemical, absorbance, uHTS hits. isolated mitochondria swelling. AID 651561, 2012. actives 58% (n = 780). IC50, µM. shares compounds with MPTP block; in the data active means IC50 below about 20 µM
MPTP cs DR: fluorescent counter-screen in isolated mitochondria, dose response, counter-screen for MPTP inhibitor project, biochemical, fluorescence, uHTS hits; shares compounds with MPTP block; isolated mitochondria counterscreen, fluorescence read-out; IC50, µM; actives 49% (n = 780); in the data active means IC50 below about 80 µM
* = called active by the depositor; i = inactive; / = not tested or not shown.

SMILES	CHOP inh	EBV gp42 inh	WT yeast gro inh	GRIN3A LBD mod	TbMetRS inhib	MPTP block	MPTP counter	others
Cc1ccccc1N1C(=O)CC(N(O)c2ccccc2)C1=O (stereo not drawn)	6	-12	0	1	-1	0	/
CSc1cccc(NC(=O)/C=C/c2ccccc2)c1	51	23	27	17*	0	52*	53*
O=C(CCN1C(=O)/C(=C/c2ccccc2)SC1=S)N1CCCCCC1	/	/	/	-3	0	77*	82*
O=C1CSC(c2cn(-c3ccccc3)nc2-c2cc3ccccc3oc2=O)N1Cc1ccccc1 (stereo not drawn)	7	-3	2	-2	0	1	/
COc1ccc(-c2[nH]c(-c3ccc4c(c3)OCO4)nc2-c2ccccc2)cc1	58	-7	71*	-1	0	95*	70*
COc1cc(CNCc2ccncc2)cc(Br)c1OCc1ccccc1F	36	-14	8	-3	0	94*	65*
N/C(=N\N=C/c1ccc(F)cc1)N/N=C\c1ccc(F)cc1	/	/	/	5	-1	4	/
Cc1ccc2nc(NC(=O)C3CCN(S(=O)(=O)c4cccs4)CC3)sc2c1	48	-24	17	-1	0	-1	/
COc1ccc(-[n+]2c(C)cc(/C=C3\Sc4ccccc4N3C)cc2C)cc1	92*	-77	78	-4	0	95*	97*
COC(=O)c1cc(CSc2nc3ccccc3c(=O)n2C)oc1C	/	/	/	-2	0	84*	93*
Cc1c(C)n(CCCN(C)C)c2ncnc(NC3CCCCC3)c12	/	/	/	-3	0	0	/
CC(=O)Nc1ccc(S(=O)(=O)NCCC(=O)OCC(=O)c2ccccc2)cc1	/	/	/	1	-1	0	/
N#C/C(=C(/O)c1ccc2c(c1)OCO2)c1nc2cc(C(F)(F)F)ccc2s1	/	/	/	4	0	84*	94*
Cc1oc(S(=O)(=O)N2CCCCC2)cc1NC(=O)Nc1ccccc1	9	3	/	-3	5	51*	54*
Cc1ccc(-c2nn(-c3ccccc3)cc2CSC(=N)N)cc1	60	-2	81*	-3	-2	99*	-25	MPTP abs DR=5.5*;MPTP cs DR=41*
CCOC(=O)c1c(NC(=O)C2c3ccccc3Oc3ccccc32)sc(C(C)=O)c1C	71*	-6	-12	1	0	85*	-5	MPTP abs DR=i;MPTP cs DR=8.6*
COc1ccc(S(=O)(=O)N(C)C[C@H]2Oc3ccc(NC(=O)Nc4c(C)noc4C)cc3C(=O)N([C@H](C)CO)C[C@@H]2C)cc1	/	/	/	-2	0	-2	/
CCCCCCCC(=O)NNC(=O)c1c(O)c2ccccc2n(CCC)c1=O	5	-5	7	-5	-1	16	/
CCCCC(=O)Nc1ccc2c3c(cccc13)C(=O)N2CC	-12	-23	-10	0	-1	0	/
CC(c1ccco1)N(C(=O)Nc1ccc(Cl)cc1)c1ccccn1 (stereo not drawn)	-17	-26	8	10*	0	85*	98*
O=C(NCCN1CCN(c2ccc([N+](=O)[O-])cc2)CC1)NCc1ccccc1	/	/	/	-3	0	65*	76*
CCN(CC)CCCN=Cc1c(O)n(Cc2ccccc2)c(=O)c2ccccc12	-16	-23	-5	1	-2	79*	-18	MPTP abs DR=12*;MPTP cs DR=>80
COc1ccc(C(CNC(=O)c2ccc(-c3ccccc3)cc2)N(C)C)cc1OC (stereo not drawn)	/	/	/	-2	-1	80*	-11	MPTP abs DR=19*;MPTP cs DR=>80
CC(=O)c1cccc(Nc2nc(-c3cccc([N+](=O)[O-])c3)cs2)c1	55	-10	-5	20*	0	94*	76*
CC(C)(CO)NCc1ccccc1OCC(=O)Nc1ccccc1	6	-3	56	4	-1	0	/
SMILES	CHOP inh	EBV gp42 inh	WT yeast gro inh	GRIN3A LBD mod	TbMetRS inhib	MPTP block	MPTP counter	others
O=S(=O)(Nc1ccc(-n2cccc2)cc1)c1ccc(F)cc1	47	10	-11	-10	0	2	/
COc1ccccc1NC(=O)c1cc2cc(Br)ccc2cc1O	88*	-6	/	32*	0	80*	28*
O=C(c1cc(COc2ccc(F)cc2Cl)on1)N1CCC(OCc2cccnc2)CC1	39	6	13	0	1	68*	23*
COc1cccc(CNc2ccc(Br)cn2)c1O	8	-21	-2	1	3	0	/
CC(C)c1ccc(NC(=O)Cc2cn(C)c3ccccc23)cc1	-6	-12	1	-4	-1	6	/
CCc1sc(C(=O)Nc2nc(-c3ccccn3)cs2)cc1C	/	/	/	-5	-1	68*	-14
NC(=O)c1cn(Cc2c(F)cccc2F)nn1	/	/	/	1	0	-1	/
CC(C)(C)CC(C)(C)c1ccc(O)c(Cc2ccc(Cl)cc2Cl)c1	/	/	/	12*	0	95*	5	MPTP abs DR=i;MPTP cs DR=6.4*
N#CC1=C(N)Oc2n[nH]c(-c3cccs3)c2C1c1ccsc1 (stereo not drawn)	30	-5	24	-3	-1	2	/
Cn1ncc2c(N3CCN(c4ccc(Cl)c(Cl)c4)CC3)ncnc21	84*	3	32	1	0	88*	99*
CC1CCCN(CCCNC(=O)c2ccc(CS(=O)(=O)Cc3cccc(Cl)c3)o2)C1 (stereo not drawn)	/	/	/	-1	0	2	/
CN1N=C(C(=O)N2CCCC(C(=O)c3cccc(C(F)(F)F)c3)C2)CCC1=O (stereo not drawn)	4	1	-4	-2	-1	-1	/
COc1cc(C2SCCS2)cc(Br)c1Oc1ncccc1[N+](=O)[O-]	33	-7	/	1	0	58*	33*
CC(C)S(=O)(=O)c1csc(NC(=O)Nc2ccc(Cl)cc2)c1	26	0	/	33*	3	76*	79*
